In the library only some 5.9% were active in any assay of this set; here they are far more common.
Pf Dd2 inh: blocks growth of Plasmodium falciparum Dd2 parasites. P. falciparum Dd2 growth, SYBR Green, 72 h; stronger effect = lower value. activity change, % at 10 µM. 94,000 tested, 2.3% active. AID 1159554; in the data active = activity change below about -80%; inconclusive = no clear call, values can overlap the other calls
T cruzi growth-1: blocks T. cruzi growth in NIH3T3 culture; inhibition, % at 8.34 µM; T. cruzi beta-gal in NIH3T3, GalScreen luminescence, 90 h; 77,000 tested, 5.9% active;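 active = mean inhibition above about 93%, with at least 55% of replicates each passing it, limit read from the data, passing the limit was not always enough; inconclusive = only one of those two conditions holds; inactive = neither condition holds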
IDH1 mut inh: IDH1 R132H (human) inhibition; O75874; 70,000 tested, 0.18% active; inhibition, % at 10 µM; IDH1 R132H reductase, diaphorase/resazurin fluorescence, 60 min; AID 624101; in the data active = inhibition above about 34%; inconclusive = no clear call, values can overlap the other calls; inactive = below about 11%
Target sequence (O75874 whole entry R132H): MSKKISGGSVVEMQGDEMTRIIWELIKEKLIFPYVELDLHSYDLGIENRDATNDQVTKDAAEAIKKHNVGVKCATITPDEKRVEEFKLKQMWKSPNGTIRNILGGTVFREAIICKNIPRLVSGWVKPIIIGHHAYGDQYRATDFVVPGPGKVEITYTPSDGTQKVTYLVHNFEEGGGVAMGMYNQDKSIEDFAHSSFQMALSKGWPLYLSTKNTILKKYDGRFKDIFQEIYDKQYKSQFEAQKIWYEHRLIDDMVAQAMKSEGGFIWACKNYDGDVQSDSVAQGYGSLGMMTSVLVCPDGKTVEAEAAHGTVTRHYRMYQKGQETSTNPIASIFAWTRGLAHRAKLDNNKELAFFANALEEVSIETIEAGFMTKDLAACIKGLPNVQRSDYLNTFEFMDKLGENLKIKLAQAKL
GASC1 inh: KDM4C (human) demethylase inhibition; Q9H3R0; GST-KDM4C 2-372, H3K9me3 peptide, LANCE TR-FRET; inhibition, % at 12.5 µM; 96,000 tested, 0.15% active; AID 720574;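 active = mean replicate inhibition above about 25%, with at least 55% of replicates also reaching it, limit read from the data, passing the limit was not always enough; inconclusive = only one of those two conditions met; inactive = neither condition met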
Target sequence (Q9H3R0 2-372 limits assumed): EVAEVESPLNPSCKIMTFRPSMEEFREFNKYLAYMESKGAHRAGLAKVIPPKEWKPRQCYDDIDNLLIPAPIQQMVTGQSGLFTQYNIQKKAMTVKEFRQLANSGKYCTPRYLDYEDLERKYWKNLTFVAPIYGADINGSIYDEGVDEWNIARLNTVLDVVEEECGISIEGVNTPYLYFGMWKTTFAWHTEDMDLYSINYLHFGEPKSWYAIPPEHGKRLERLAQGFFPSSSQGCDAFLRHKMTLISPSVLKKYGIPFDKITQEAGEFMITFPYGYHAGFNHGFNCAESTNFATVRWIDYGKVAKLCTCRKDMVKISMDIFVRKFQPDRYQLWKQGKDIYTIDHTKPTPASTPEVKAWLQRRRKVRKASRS
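System – N-terminal GST-fused human GASC-1 (KDM4C) fragment, residues 2-372 · Input – enzyme final amount 10 nM · Technique – LANCE TR-FRET, Eu antibody, ULight-streptavidin, EDTA, ex 340 nm, em 618/671 nm · Medium – HEPES buffer, pH 7.5, plus ascorbate · Incubation – enzyme reaction 30 min, then detection 60 min, both room temperature · Reagent – H3K9me3 peptide with Fe(II)/2OG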
T cruzi growth-2: inhibitors of T. cruzi proliferation; inhibition, % at 8.35 µM; T. cruzi beta-gal in NIH3T3, GalScreen luminescence, 90 h; shares compounds with T cruzi growth-1; 5,600 tested, 72% active; AID 651739;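 active = mean replicate inhibition above about 95% and at least 55% of replicates individually reaching it, limit read from the data; inconclusive = only one of the two criteria is met; inactive = neither criterion is met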
T cruzi growth-3: Trypanosoma cruzi proliferation inhibition; shares compounds with T cruzi growth-1; T. cruzi beta-gal in NIH3T3, GalScreen luminescence, 90 h; inhibition, % at 2.09 µM; 5,600 tested, 21% active; AID 651740;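 active = mean inhibition above about 95%, with at least 55% of replicates also reaching it, limit read from the data; inconclusive = meets just one of the two conditions; inactive = meets neither condition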
NIH3T3 tox: kills mouse NIH/3T3 fibroblasts. shares compounds with T cruzi growth-1. 5,600 tested, 14% active. AID 651742. cytotoxicity (signal decrease), % at 8.35 µM. NIH/3T3 viability, CellTiter-Glo ATP luminescence, 90 h;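 active = mean signal decrease across replicates above about 35% based on untreated-well scatter, with enough replicates individually passing, limit read from the data; inconclusive = no rule stated though some were filed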
3T3 cytotox 2: NIH/3T3 (mouse) viability loss; shares compounds with T cruzi growth-1; NIH/3T3 viability, CellTiter-Glo ATP luminescence, 90 h; inhibition, % at 24.9 µM; 5,600 tested, 56% active;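 active = mean loss of cell viability signal at or above a set limit, and enough replicates individually reaching it; inconclusive = meets only the mean limit or only the replicate share; inactive = meets neither condition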
Large screens that a line does not name were inactive (follow-up assays come after a bar, where shown).

CC(C)CC#Cc1ccc2c(c1)O[C@H](CN(C)C(=O)C1CCC1)[C@@H](C)CN([C@@H](C)CO)S2(=O)=O	T cruzi growth-1 106 (no result: IDH1 mut inh) | T cruzi growth-2 107 | T cruzi growth-3 inactive | NIH3T3 tox inactive | 3T3 cytotox 2 104
C[C@H]1CN([C@@H](C)CO)C(=O)c2c(c3ccccc3n2C)-c2ccccc2CO[C@@H]1CN(C)S(=O)(=O)c1ccccc1C#N	none (no result: IDH1 mut inh, GASC1 inh)
C[C@H]1CN([C@@H](C)CO)S(=O)(=O)c2ccc(-c3ccc(F)cc3)cc2O[C@@H]1CN(C)C(=O)C1CCCCC1	T cruzi growth-1 99 (no result: IDH1 mut inh) | T cruzi growth-2 95 | T cruzi growth-3 inactive | NIH3T3 tox inactive | 3T3 cytotox 2 53
C[C@H]1CN([C@@H](C)CO)C(=O)c2cc(NS(=O)(=O)c3ccc(Cl)cc3)ccc2O[C@@H]1CN(C)Cc1ccc(C(=O)Nc2ccccc2N)cc1	none (no result: IDH1 mut inh)
OC[C@H]1Nc2ccc(C#Cc3ccccc3)cc2[C@@H]2[C@H]1CCN2Cc1nccs1	T cruzi growth-1 98 (no result: IDH1 mut inh) | T cruzi growth-2 97 | T cruzi growth-3 101 | NIH3T3 tox inactive | 3T3 cytotox 2 104
Cc1nnc(SCC(=O)Nc2c(C)n(C)n(-c3ccccc3)c2=O)s1	none (no result: Pf Dd2 inh, T cruzi growth-1, GASC1 inh)
C[C@@H]1CCCCO[C@@H](CN(C)C(=O)Nc2ccc3c(c2)OCO3)[C@@H](C)CN([C@@H](C)CO)C(=O)c2cc(NC(=O)Nc3ccc(F)cc3)ccc2O1	Pf Dd2 inh -82.8
C[C@@H]1CCCCO[C@H](CN(C)CC2CC2)[C@H](C)CN([C@@H](C)CO)C(=O)c2cc(NC(=O)Nc3cccc4ccccc34)ccc2O1	none (no result: IDH1 mut inh)
COc1ccc(S(=O)(=O)Nc2ccc3c(c2)C(=O)N([C@H](C)CO)C[C@H](C)[C@H](CN(C)S(=O)(=O)c2ccc(Cl)cc2)OCCCC[C@H](C)O3)cc1	T cruzi growth-1 inconclusive | T cruzi growth-2 103.1 | T cruzi growth-3 107.2 | NIH3T3 tox inactive | 3T3 cytotox 2 inactive
C[C@H](CO)N1C[C@H](C)[C@H](CN(C)Cc2ccc(-c3ccccc3)cc2)Oc2c(NS(=O)(=O)c3cccs3)cccc2C1=O	T cruzi growth-1 97 | T cruzi growth-2 inactive | T cruzi growth-3 inactive | NIH3T3 tox inactive | 3T3 cytotox 2 inactive
O=C(c1cc(C2CC2)[nH]n1)n1ccnc1	none (no result: Pf Dd2 inh, T cruzi growth-1, GASC1 inh)
COc1ccc(NC(=O)Nc2cccc3c2O[C@@H](CN(C)Cc2ccc(C(=O)Nc4ccccc4N)cc2)[C@H](C)CN([C@H](C)CO)C3=O)cc1	T cruzi growth-1 inconclusive (no result: IDH1 mut inh) | T cruzi growth-2 inactive | T cruzi growth-3 inactive | NIH3T3 tox inactive | 3T3 cytotox 2 65
Cc1ccc(S(=O)(=O)NCC[C@@H]2CC[C@@H](NC(=O)c3cccc(F)c3)[C@@H](CO)O2)cc1	none
C[C@@H]1CN([C@@H](C)CO)C(=O)c2cccc(NC(=O)Nc3ccc(C(F)(F)F)cc3)c2O[C@H]1CN(C)Cc1ccc(Cl)c(Cl)c1	T cruzi growth-1 129.7 | T cruzi growth-2 102.5 | T cruzi growth-3 115.9 | NIH3T3 tox 38.8 | 3T3 cytotox 2 89.0
C[C@H](CO)N1C[C@H](C)[C@H](CN(C)C(=O)c2cccnc2)Oc2cc(C#CC3CC3)ccc2S1(=O)=O	none
O=C(C1CCCCC1)N1CC[C@@H]2[C@H]1c1cc(C#Cc3ccc(F)cc3)ccc1N[C@@H]2CO	T cruzi growth-1 105.9 (no result: IDH1 mut inh) | T cruzi growth-2 104.1 | T cruzi growth-3 inactive | NIH3T3 tox inactive | 3T3 cytotox 2 104.2
CCCNC(=O)N(C)C[C@H]1Oc2cc(C#CCC(C)C)ccc2S(=O)(=O)N([C@@H](C)CO)C[C@@H]1C	T cruzi growth-1 106 | T cruzi growth-2 100 | T cruzi growth-3 inactive | NIH3T3 tox inactive | 3T3 cytotox 2 28
C[C@@H]1CCCCO[C@H](CN(C)S(=O)(=O)c2ccc(F)cc2)[C@@H](C)CN([C@@H](C)CO)C(=O)c2cc(NC(=O)C3CCCCC3)ccc2O1	none
CC(C)CC#Cc1ccc2c(c1)O[C@H](CN(C)C(=O)C1CCC1)[C@H](C)CN([C@@H](C)CO)S2(=O)=O	none (no result: IDH1 mut inh)
Cc1cccc(S(=O)(=O)N2CC[C@@H]3[C@H](CO)N(C)c4ccc(Br)cc4[C@@H]32)c1	T cruzi growth-1 inconclusive (no result: IDH1 mut inh) | T cruzi growth-2 111 | T cruzi growth-3 inactive | NIH3T3 tox inactive | 3T3 cytotox 2 inactive
C[C@@H]1CN([C@H](C)CO)C(=O)c2ccccc2-c2ccccc2CO[C@H]1CN(C)C(=O)Nc1ccnc(N2CCOCC2)c1	T cruzi growth-1 inconclusive | T cruzi growth-2 96 | T cruzi growth-3 inactive | NIH3T3 tox inactive | 3T3 cytotox 2 inactive
COc1ccc(S(=O)(=O)N(C)CC(=O)NC2CCCCC2)cc1C	none (no result: Pf Dd2 inh, T cruzi growth-1, GASC1 inh)
CCS(=O)(=O)N1[C@H](CO)[C@@H](c2ccc(C#Cc3ccccc3F)cc2)[C@@H]1C#N	T cruzi growth-1 inconclusive (no result: IDH1 mut inh) | T cruzi growth-2 106.6 | T cruzi growth-3 108.7 | NIH3T3 tox inactive | 3T3 cytotox 2 inactive
O=[N+]([O-])c1cccc(COc2ccc(-c3cnc4ccccc4n3)cc2)c1	none (no result: Pf Dd2 inh, T cruzi growth-1, GASC1 inh)
CC(C)CC#Cc1ccc2c(c1)O[C@@H](CN(C)C(=O)Nc1ccccc1)[C@H](C)CN([C@@H](C)CO)S2(=O)=O	T cruzi growth-1 121 | T cruzi growth-2 107 | T cruzi growth-3 inactive | NIH3T3 tox inactive | 3T3 cytotox 2 78
COc1ccc(CN(C)C[C@@H]2Oc3c(NC(=O)Nc4ccc(OC)cc4)cccc3C(=O)N([C@H](C)CO)C[C@H]2C)cc1	none
CC1CCc2c(sc3nc(SC(C)C(=O)Nc4ccccc4)nc(N)c23)C1 (stereo not given)	none (no result: Pf Dd2 inh, T cruzi growth-1, GASC1 inh)
CCN(CC(=O)Nc1cccc(C)c1)S(=O)(=O)c1ccc(Br)cc1	none (no result: Pf Dd2 inh, T cruzi growth-1, GASC1 inh)
COc1ccccc1CNC(=O)C[C@@H]1CC[C@H]2[C@@H](COC[C@@H](O)CN2Cc2cccc(-c3ccncc3)c2)O1	T cruzi growth-1 121.9 (no result: Pf Dd2 inh, IDH1 mut inh) | T cruzi growth-2 inactive | T cruzi growth-3 inactive | NIH3T3 tox 48.1 | 3T3 cytotox 2 43.6
CCCNC(=O)N(C)C[C@@H]1Oc2cc(C#Cc3cccc(F)c3)ccc2S(=O)(=O)N([C@H](C)CO)C[C@@H]1C	T cruzi growth-1 116 | T cruzi growth-2 111 | T cruzi growth-3 inactive | NIH3T3 tox inactive | 3T3 cytotox 2 47
Cc1ncc([N+](=O)[O-])n1CC(=O)N(C)c1ccccc1	none (no result: Pf Dd2 inh, T cruzi growth-1, GASC1 inh)
C[C@H](CO)N1C[C@H](C)[C@H](CN(C)Cc2ccc(Cl)c(Cl)c2)Oc2ccc(NC(=O)Nc3ccc(C(F)(F)F)cc3)cc2C1=O	T cruzi growth-1 103.1 | T cruzi growth-2 97.7 | T cruzi growth-3 109.3 | NIH3T3 tox inactive | 3T3 cytotox 2 107.5
COc1ccc(-n2c(SCC(=O)Nc3ccccc3C)nc3ccccc3c2=O)cc1	none (no result: Pf Dd2 inh, T cruzi growth-1, GASC1 inh)
CC(C)C#Cc1ccc2c(c1)O[C@@H](CN(C)Cc1cccnc1)[C@H](C)CN([C@@H](C)CO)S2(=O)=O	T cruzi growth-1 107.1 (no result: IDH1 mut inh) | T cruzi growth-2 99.2 | T cruzi growth-3 inactive | NIH3T3 tox 55.6 | 3T3 cytotox 2 67.3

Bioassay records from PubChem BioAssay.
